According to ChEMBL document CHEMBL1150854, “New prenylated bi- and tricyclic phloroglucinol derivatives from Hypericum papuanum” (J Nat Prod, 2001):
Values after ≈ are worked out from the molar mass of the structure shown. Active and inactive are the calls of the source. The rule behind the calls is not given here.

What was measured:
[1] = system: Staphylococcus epidermidis; assay: Antibacterial activity against Staphylococcus epidermidis ATCC 12228 by doubling dilution method; type: functional
Method in brief: (§1)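 Doubling (twofold) broth dilution of pure compounds, modified from an earlier published procedure. Gram-positive strains: B. cereus ATCC 10702, S. epidermidis ATCC 12228, M. luteus ATCC 9341. Read-out is MIC in μg/mL. Chloramphenicol served as positive control.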

[2] = system: Bacillus cereus; assay: Antibacterial activity against Bacillus cereus ATCC 10702 by doubling dilution method; type: functional; method in brief: as §1
[3] = system: KB; assay: Cytotoxicity against human KB cells; type: functional, cell-based
Method in brief: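 KB cells (ATCC CCL 17, human nasopharyngeal carcinoma), run by the method of earlier published work. Each test done at least in triplicate. Value given as IC50 in μg/mL. Podophyllotoxin served as positive control.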

[4] = system: Micrococcus luteus; assay: Antibacterial activity against Micrococcus luteus ATCC 9341 by doubling dilution method; type: functional; method in brief: as §1
[5] = Staphylococcus epidermidis, ATCC 12228, read-out: MIC
[6] = Bacillus cereus, ATCC 10702, read-out: MIC
[7] = Homo sapiens, KB, read-out: IC50

MIC [1, 5] [µg/mL] | MIC [2, 6] [µg/mL] | SMILES | IC50 [3, 7] [µg/mL] | Activity [1] | further results
– | – | CCC(=O)C1=C(O)C2=C(OC(C)(C)C=C2)C(C)(CC=C(C)C)C1=O (stereo in doubt; 6) [HYPERGUINONE A] | – | – | MIC [1]: 32 µg/mL (≈ 96.8 µM); MIC [2]: 32 µg/mL (≈ 96.8 µM)
8 (≈ 19.3 µM) | 8 (≈ 19.3 µM) | CC(C)=CC[C@@H]1C[C@@]2(C)C(=O)[C@](CC=C(C)C)(C(=O)C(C(=O)C(C)C)=C2O)C1(C)C (stereo in doubt; 8) | – | – | IC50 ([3]; kb): 3.2 µg/mL (≈ 7.72 µM); MIC [4]: 16 µg/mL (≈ 38.6 µM)
– | 64 (≈ 150 µM) | CCC(C)C(=O)[C@]12C(=O)C3=C(OC(C)(C)C=C3)[C@](C)(C[C@@H](CC=C(C)C)C1(C)C)C2=O (stereo partly specified) [PAPUAFORIN C] | 4.9 (≈ 11.5 µM) | inactive | MIC [4]: 32 µg/mL (≈ 75 µM)
32 (≈ 96.8 µM) | 32 (≈ 96.8 µM) | CCC(=O)C1=C(O)C2=C(OC(C)(C)C=C2)C(C)(CC=C(C)C)C1=O (stereo in doubt; 6a) [HYPERGUINONE A] | – | – | –
– | 32 (≈ 92.9 µM) | CC(C)=CCC1(C)C(=O)C(C(=O)C(C)C)=C(O)C2=C1OC(C)(C)C=C2 (stereo in doubt; 7a) [HYPERGUINONE B] | 13 (≈ 37.7 µM) | – | –
– | 128 (≈ 259 µM) | CCC(C)C(=O)[C@]12C(=O)C3=C(OC(C)(C)C=C3)[C@](C)(C[C@@H](CC=C(C)C)[C@]1(C)CCC=C(C)C)C2=O (stereo partly specified) [PAPUAFORIN D] | 6.6 (≈ 13.3 µM) | inactive | –
4 (≈ 12.4 µM) | 2 (≈ 6.19 µM) | O=C(N[C@H](CO)[C@H](O)c1ccc([N+](=O)[O-])cc1)C(Cl)Cl [CHLORAMPHENICOL] | – | – | MIC [4]: 2 µg/mL (≈ 6.19 µM)
32 (≈ 66.6 µM) | 64 (≈ 133 µM) | CC(C)=CCC[C@@]1(C)[C@H](CC=C(C)C)C[C@]2(C)C(=O)[C@@]1(C(=O)C(C)C)C(=O)C1=C2OC(C)(C)C=C1 [PAPUAFORIN E] | 5.6 (≈ 11.6 µM) | – | –
– | – | CC(C)=CCC1(C)C(=O)C(C(=O)C(C)C)=C(O)C2=C1OC(C)(C)C=C2 (stereo in doubt; 7) [HYPERGUINONE B] | – | – | IC50 ([3]; kb): 13 µg/mL (≈ 37.7 µM); MIC [2]: 32 µg/mL (≈ 92.9 µM)
– | – | CC(C)=CCC1(C)C(=O)C(C(=O)C(C)C)=C(O)C2=C1OC(C)(C)C=C2 (stereo in doubt; 7) | – | inactive | –
– | – | CC(C)=CCC1(C)C(=O)C(C(=O)C(C)C)=C(O)C2=C1OC(C)(C)C=C2 (stereo in doubt; 7a) | – | inactive | –
– | – | COc1cc([C@@H]2c3cc4c(cc3[C@H](O)[C@H]3COC(=O)[C@H]23)OCO4)cc(OC)c1OC [PODOFILOX] | 0.006 (≈ 0.0145 µM) | – | –
– | 64 (≈ 155 µM) | CC(C)=CC[C@@H]1C[C@]2(C)C(=O)[C@@](C(=O)C(C)C)(C(=O)C3=C2OC(C)(C)C=C3)C1(C)C [PAPUAFORIN A] | 7.5 (≈ 18.2 µM) | inactive | –
